Measurements taken from paper PMC9380703 (RSC Advances, 2022).

What was measured:
Assay type in all cases: cell-based
[1] = tested on: MCF-7 (breast cancer); assay: MTT cytotoxicity assay, MCF-7 cells; conditions: Homo sapiens, MCF7, 48 h, read-out: IC50 ± SD MCF-7
How it was run: (§1)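 Cells exposed to test compounds for 48 h; viability read by MTT. IC50 computed from triplicate experiments and reported as mean ± SD, with paclitaxel as positive control. BEAS-2B normal lung epithelial cells assayed alongside the cancer lines.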

[2] = tested on: HeLa (human cervical cancer cells); assay: MTT cytotoxicity assay, HeLa cells; conditions: 48 h, read-out: IC50 ± SD HeLa
How it was run: as §1

[3] = tested on: A549 (non-small lung carcinoma) cells; assay: MTT cytotoxicity assay, A549 cells; conditions: Homo sapiens, A549, 48 h, read-out: IC50 ± SD A549
How it was run: as §1

[4] = tested on: BEAS-2B (normal human lung epithelial cells); assay: MTT cytotoxicity assay, BEAS-2B normal cells; conditions: 48 h, read-out: IC50 ± SD BEAS-2B
How it was run: as §1

| SMILES | IC50 [1] [nM] | IC50 [2] [nM] | IC50 [3] [nM] | IC50 [4] [nM] |
| --- | --- | --- | --- | --- |
| C[C@]12CC[C@H](O)C[C@H]1CC[C@@H]1[C@@H]2C[C@@H](O)[C@]2(C)[C@@H](C3=CC(=O)OC3)CC[C@]12O [Compound 6, digoxigenin] | 1440 ± 10 | 770 ± 230 | 1280 ± 230 | 2580 ± 110 |
| CC(=O)O[C@H]1C[C@H](O[C@H]2[C@@H](O)C[C@H](O[C@H]3[C@@H](O)C[C@H](O[C@H]4CC[C@@]5(C)[C@H](CC[C@@H]6[C@@H]5C[C@@H](O)[C@]5(C)[C@@H](C7=CC(=O)OC7)CC[C@]65O)C4)O[C@@H]3C)O[C@@H]2C)O[C@H](C)[C@H]1O [Compound 8, acetyldigoxin] | 190 ± 60 | 130 ± 7 | 150 ± 10 | 250 ± 60 |
| CC(=O)O[C@H]1C[C@H](O[C@H]2[C@@H](O)C[C@H](O[C@H]3[C@@H](O)C[C@H](O[C@H]4CC[C@@]5(C)[C@H](CC[C@@H]6[C@@H]5C[C@@H](O)[C@]5(C)[C@@H](C7=CC(=O)OC7)CC[C@]65O)C4)O[C@@H]3C)O[C@@H]2C)O[C@H](C)[C@H]1O[C@@H]1O[C@H](CO)[C@@H](O)[C@H](O)[C@H]1O [Compound 9, lanatoside C] | 240 ± 110 | 130 ± 13 | 190 ± 30 | 370 ± 100 |
| CC(=O)O[C@H]1C(=O)[C@@]2(C)[C@H]([C@H](OC(=O)c3ccccc3)[C@]3(O)C[C@H](OC(=O)[C@H](O)[C@@H](NC(=O)c4ccccc4)c4ccccc4)C(C)=C1C3(C)C)[C@]1(OC(C)=O)CO[C@@H]1C[C@@H]2O [Paclitaxel, reference compound] | 110 ± 50 | 20 ± 10 | 60 ± 40 | 130 ± 30 |
